An excerpt weighted towards active compounds, which were near 2.8% of everything screened.
E-sel inducer = E-selectin induction on HUVECs; P16581; HUVEC E-selectin immunofluorescence imaging; normalized: neutral wells 0, TNF-alpha wells 100; activation, % at 7.58 µM; actives 0.37% (n = 260,000);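 active = mean E-selectin-positive cell signal at least 10% of the positive control, reached in at least 60% of replicates, without over 20% cell loss; inconclusive = no rule given, readout overlaps actives, possibly toxicity-flagged; inactive = the rest, including those meeting only one limit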
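System: HUVEC, human umbilical vein endothelial cells; quantity: 3,000 cells/well; buffer or medium: EGM-2 medium, gelatin-coated wells; dosing: single-point compound dose; detection: immunofluorescence imaging; evaluation: % PE-positive cells; benchmarks: TNF-alpha, DMSO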
SIRT5 inh = inhibitors of human sirtuin-5 desuccinylase | actives 1.1% (n = 330,000) | Purified SirT5, succinyl-peptide AMC, trypsin-coupled fluorescence | inhibition, % at 15 µM | AID 652115; in the data active = inhibition above about 15%; inconclusive = no clear call, values can overlap the other calls
Target sequence (Q9NXA8 whole entry, looked up): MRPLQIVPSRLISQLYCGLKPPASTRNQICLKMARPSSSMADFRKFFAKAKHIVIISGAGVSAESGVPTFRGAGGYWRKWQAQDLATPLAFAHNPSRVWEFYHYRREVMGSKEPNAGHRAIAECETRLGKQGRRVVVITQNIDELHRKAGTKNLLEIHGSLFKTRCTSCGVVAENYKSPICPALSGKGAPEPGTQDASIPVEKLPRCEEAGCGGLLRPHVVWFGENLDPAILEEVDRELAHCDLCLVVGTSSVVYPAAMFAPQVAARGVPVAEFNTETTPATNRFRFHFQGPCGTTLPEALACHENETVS
DENV2 CPE = inhibitors of DENV2 cytopathic effect | actives 1.7% (n = 350,000) | AID 651640 | DENV2-infected cells, cytopathic effect rescue, plate reader | CPE inhibition, % at 9.99 µM; in the data active = CPE inhibition above about 20%, passing the limit was not always enough; inconclusive = no clear call, values can overlap the other calls; tested in BHK-21 cells
Numbers stand for hits.

How did CCN1CCN(Cc2ccc(NC(=O)c3ccc(C)c(NC(=O)c4nccn4C)c3)cc2C(F)(F)F)CC1 do in these assays?
E-sel inducer: inactive; DENV2 CPE: inactive

What do the screens show for `COc1ccc2c3c(n(C)c2c1)[C@H](CO)N(S(C)(=O)=O)CC31CCN(C(=O)C2CC2)CC1`?
E-sel inducer: inactive; SIRT5 inh: inactive; DENV2 CPE: 31

What do the screens show for `Cc1cc(C(=O)Nc2cccc3c2O[C@@H](CN(C)Cc2ccc(C(=O)O)cc2)[C@@H](C)CN([C@H](C)CO)C3=O)n(C)n1`?
E-sel inducer: inactive; SIRT5 inh: inactive; DENV2 CPE: 50

What do the screens show for `CCOC(=O)C1C(c2cccs2)NC(=O)NC1(O)C(F)(F)F` (stereo not drawn)?
SIRT5 inh: 17; DENV2 CPE: inactive

How did CC(C)C#Cc1cnc2c(c1)C(=O)N([C@@H](C)CO)C[C@@H](C)[C@H](CN(C)Cc1ccccn1)O2 do in these assays?
E-sel inducer: inactive; SIRT5 inh: 21; DENV2 CPE: inactive

Results for COc1ccc2c3c([nH]c2c1)[C@H](CO)N(C(=O)C1CCOCC1)CC31CCN(C)CC1 ?
E-sel inducer: inactive; DENV2 CPE: inactive

How did COc1ccc(S(=O)(=O)N(C)C[C@@H]2Oc3ccc(NS(=O)(=O)c4ccc(C)cc4)cc3CC(=O)N([C@H](C)CO)C[C@@H]2C)cc1 do in these assays?
E-sel inducer: inactive; DENV2 CPE: inactive

How did C[C@H]1CN([C@@H](C)CO)C(=O)c2cccc(NC(=O)Nc3cccc4ccccc34)c2O[C@@H]1CN(C)C(=O)Nc1ccc(F)cc1 do in these assays?
E-sel inducer: inactive; DENV2 CPE: inactive

Results for Cc1cccc(-c2ccc([C@H]3[C@@H](CO)N4CCCCN(S(=O)(=O)c5cccc(C)c5)C[C@@H]34)cc2)c1 ?
E-sel inducer: inactive; SIRT5 inh: inactive; DENV2 CPE: inactive

How did COCCN(C[C@H]1[C@H](c2ccccc2)[C@@H](CO)N1C(C)=O)C(=O)c1ccccc1 do in these assays?
E-sel inducer: inactive; SIRT5 inh: inactive; DENV2 CPE: inactive

Results for COc1ccc(CN(C)C[C@H]2Oc3ccc(NC(=O)Nc4c(C)noc4C)cc3CC(=O)N([C@H](C)CO)C[C@@H]2C)cc1 ?
E-sel inducer: inactive; SIRT5 inh: inactive; DENV2 CPE: inactive

Results for O=C(Cc1ccncc1)N1CC(=O)N2[C@H](C1)[C@H](c1ccc(C3=CCCC3)cc1)[C@@H]2CO ?
E-sel inducer: inactive; SIRT5 inh: inactive; DENV2 CPE: inactive

What do the screens show for `C/C=C(\C)CN1CCC(n2nccc2NC(=O)CCc2ccccc2)CC1`?
E-sel inducer: inactive; SIRT5 inh: inactive; DENV2 CPE: 101

Results for C[C@H](CO)N1C[C@H](C)[C@@H](CN(C)Cc2ccc(Cl)c(Cl)c2)Oc2ccc(NC(=O)Cc3cn(C)c4ccccc34)cc2C1=O ?
E-sel inducer: inactive; SIRT5 inh: inactive; DENV2 CPE: inactive

How did Cc1ccccc1S(=O)(=O)N(C)C[C@@H]1OCc2ccccc2-c2c(n(C)c3ccccc23)C(=O)N([C@@H](C)CO)C[C@@H]1C do in these assays?
E-sel inducer: inactive; SIRT5 inh: inactive; DENV2 CPE: inconclusive

Results for CNC(=O)c1[nH]cnc1C(=O)Nc1ccc(Cl)cc1 ?
E-sel inducer: inactive; SIRT5 inh: inactive; DENV2 CPE: 41

How did O=C(c1ccncc1)N1CC(=O)N2[C@H](CO)[C@@H](c3ccc(-c4ccccc4F)cc3)[C@H]2C1 do in these assays?
E-sel inducer: inactive; SIRT5 inh: inactive; DENV2 CPE: inactive

How did C[C@H](CO)N1C[C@H](C)[C@H](CN(C)C(=O)Nc2ccc3c(c2)OCO3)Oc2ccc(NC(=O)Nc3cccc4ccccc34)cc2C1=O do in these assays?
E-sel inducer: inactive; SIRT5 inh: inactive; DENV2 CPE: inactive

What do the screens show for `CC(C)(C)OC(=O)CNC(=O)c1[nH]cnc1C(=O)N[C@@H](Cc1ccccc1)C(=O)OC(C)(C)C`?
E-sel inducer: inactive; SIRT5 inh: inactive; DENV2 CPE: 54

How did C/C=C/c1ccc2c(c1)O[C@H](CN(C)C(=O)c1ccc3c(c1)OCO3)[C@@H](C)CN([C@@H](C)CO)S2(=O)=O do in these assays?
E-sel inducer: inactive; SIRT5 inh: inactive; DENV2 CPE: inactive

Results for O=C(Cc1ccccc1)N1CC(=O)N2[C@H](C1)[C@@H](c1ccc(-c3ccccc3)cc1)[C@@H]2CO ?
E-sel inducer: inactive; SIRT5 inh: inactive; DENV2 CPE: inactive

Results for C[C@@H](O)C#Cc1ccc2c(c1)O[C@H](CN(C)Cc1ccccc1)[C@@H](C)CN([C@@H](C)CO)S2(=O)=O ?
E-sel inducer: inactive; SIRT5 inh: inactive; DENV2 CPE: inactive

Results for CC(=O)N1CC2(C1)[C@H](c1ccc(-c3ccc(C#N)cc3)cc1)[C@@H](CO)N2C(=O)C1CC1 ?
E-sel inducer: inactive; SIRT5 inh: inactive; DENV2 CPE: 84

How did O=C(Nc1ccc(F)cc1)N[C@@H]1C=C[C@H](CC(=O)N2CCCCC2)O[C@@H]1CO do in these assays?
E-sel inducer: inactive; SIRT5 inh: inactive; DENV2 CPE: inactive

How did COc1ccc(-c2sc3ccccc3c2/C=C/c2ccncc2)cc1 do in these assays?
E-sel inducer: inactive; SIRT5 inh: inactive; DENV2 CPE: 20

What do the screens show for `COc1cccc(NC(=O)C2C3C=CC4(O3)C2C(=O)N(CCCN2CCCCC2)C4C(=O)NC2CCCCC2)c1` (stereo not drawn)?
E-sel inducer: 29.1; SIRT5 inh: inactive; DENV2 CPE: inactive

How did C[C@@H]1CCCCO[C@H](CN(C)C(=O)Nc2ccc(C(F)(F)F)cc2)[C@H](C)CN([C@@H](C)CO)C(=O)c2cc(NS(=O)(=O)c3cccs3)ccc2O1 do in these assays?
E-sel inducer: inactive; SIRT5 inh: inactive; DENV2 CPE: 37

How did O=c1[nH]c2cc(Cl)c(Br)cc2o1 do in these assays?
SIRT5 inh: inactive; DENV2 CPE: 157.3

How did C[C@H](CO)N1C[C@H](C)[C@H](CN(C)CC2CCCCC2)OCCCC[C@H](C)Oc2ccc(NS(=O)(=O)c3cn(C)cn3)cc2C1=O do in these assays?
E-sel inducer: inactive; SIRT5 inh: inactive; DENV2 CPE: inactive

How did COc1cccc(NC(=O)N2CCc3nc(Nc4cc(Cl)cc(Cl)c4)ncc3C2)c1 do in these assays?
E-sel inducer: inactive; DENV2 CPE: inactive

Results for COc1ccc(NC(=O)Nc2ccc3c(c2)C(=O)N([C@@H](C)CO)C[C@H](C)[C@H](CN(C)S(=O)(=O)c2cn(C)cn2)OCCCC[C@@H](C)O3)cc1 ?
E-sel inducer: inactive; DENV2 CPE: inconclusive

What do the screens show for `O=C(Nc1ccc(CSc2ccccc2)cc1)c1ccccc1`?
SIRT5 inh: 15; DENV2 CPE: inactive

How did C[C@H]1CN([C@@H](C)CO)C(=O)c2cc(NC(=O)C3CCCCC3)ccc2O[C@@H]1CN(C)Cc1ccc(C(F)(F)F)cc1 do in these assays?
E-sel inducer: inactive; SIRT5 inh: inactive; DENV2 CPE: inactive

Results for COc1ccc(NC(=O)CN2CCOCC2)cc1S(=O)(=O)N1CCCCC1 ?
E-sel inducer: inactive; SIRT5 inh: inactive; DENV2 CPE: inactive

Results for CCCCC1OC(CCc2ccccc2)CC2=C1C(=O)OC(C)(C)O2 (stereo not drawn) ?
E-sel inducer: inactive; SIRT5 inh: inactive; DENV2 CPE: inactive

How did C[C@H](O)C#Cc1cnc2c(c1)C(=O)N([C@@H](C)CO)C[C@@H](C)[C@H](CN(C)Cc1ccccn1)O2 do in these assays?
E-sel inducer: inactive; SIRT5 inh: inactive; DENV2 CPE: inactive

What do the screens show for `COc1ccc(CN2C[C@@H](O)COC[C@H]3O[C@@H](CC(=O)NCCN4CCCC4)CC[C@@H]32)cc1`?
E-sel inducer: inactive; DENV2 CPE: inactive
